Tests used:
Mus musculus = test: In vivo anticonvulsant activity in mouse determined by maximum electroshock induced seizure (MES) assay; type: functional
In short: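 Male NSA mice; compound in 10% Tween-80/water, iv, 5 min before test. Corneal electrodes deliver 50 mA, 60 pulses/s, 0.8-ms pulse width, 1-s d.c. Protection means no tonic hindlimb extension >90° within 30 s. Screened at 10 mg/kg (n = 8), then 4–5 doses (n = 15–24/dose). ED50 with 95% CI by Litchfield–Wilcoxon.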

Rattus norvegicus = species on record: Rattus norvegicus; test: In vitro inhibition of AMPA activated current in xenopus oocytes expressing rat cerebral cortex poly(A)+ RNA.; type: functional
In short: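 Two-electrode voltage clamp, holding -70 mV, of Xenopus oocytes injected with ~25 ng rat cerebral cortex poly(A)+ RNA, superfused in Ringer. Baseline current from 10 μM AMPA. Antagonist at increasing concentrations preapplied ~30 s, then coapplied with 10 μM AMPA. IC50 from four-parameter logistic fit to pooled data of 3–4 experiments, mean ± SEM.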

| Structure (SMILES) | IC50 (Rattus norvegicus) | ED50 (Mus musculus) |
| --- | --- | --- |
| COc1cc2c(cc1OC)C(c1ccc(N)cc1)=NNC(=O)C2 | 180 µM | > 10 mg/kg |
| O=C1Cc2cc3c(cc2C(c2ccc(F)cc2)=NN1)OCO3 | 62 µM | > 10 mg/kg |
| O=C1Cc2cc3c(cc2C(c2ccc([N+](=O)[O-])cc2)=NN1)OCO3 | 56 µM | > 10 mg/kg |
| COc1ccc(C2=NNC(=O)Cc3cc4c(cc32)OCO4)cc1 | 23 µM |  |
| CC1=NN=C(c2ccc(N)cc2)c2cc3c(cc2C1)OCO3 [GYKI-52466] | 6.9 µM | 4.6 mg/kg |

Further lines, with some results ahead:

| IC50 (Rattus norvegicus) | Structure (SMILES) | ED50 (Mus musculus) |
| --- | --- | --- |
| 2.7 µM | Nc1ccc(C2=NNC(=O)Cc3cc4c(cc32)OCO4)cc1 | 2.8 mg/kg |
| 21 µM | O=C1Cc2cc3c(cc2C(c2ccccc2)=NN1)OCO3 | 12.9 mg/kg |
| 15 µM | Cc1ccc(C2=NNC(=O)Cc3cc4c(cc32)OCO4)cc1 | 16 mg/kg |

Reference: ChEMBL document CHEMBL1131020, “Synthesis of 7,8-(methylenedioxy)-1-phenyl-3,5-dihydro-4H-2, 3-benzodiazepin-4-ones as novel and potent noncompetitive AMPA receptor antagonists” (J Med Chem, 1998)
